Published values from different studies.
Protocols differ between the studies behind these lines.
Target: Serine/threonine-protein kinase 4 (STK4, Homo sapiens, UniProt Q13043)
One construct used (Q13043 1-487): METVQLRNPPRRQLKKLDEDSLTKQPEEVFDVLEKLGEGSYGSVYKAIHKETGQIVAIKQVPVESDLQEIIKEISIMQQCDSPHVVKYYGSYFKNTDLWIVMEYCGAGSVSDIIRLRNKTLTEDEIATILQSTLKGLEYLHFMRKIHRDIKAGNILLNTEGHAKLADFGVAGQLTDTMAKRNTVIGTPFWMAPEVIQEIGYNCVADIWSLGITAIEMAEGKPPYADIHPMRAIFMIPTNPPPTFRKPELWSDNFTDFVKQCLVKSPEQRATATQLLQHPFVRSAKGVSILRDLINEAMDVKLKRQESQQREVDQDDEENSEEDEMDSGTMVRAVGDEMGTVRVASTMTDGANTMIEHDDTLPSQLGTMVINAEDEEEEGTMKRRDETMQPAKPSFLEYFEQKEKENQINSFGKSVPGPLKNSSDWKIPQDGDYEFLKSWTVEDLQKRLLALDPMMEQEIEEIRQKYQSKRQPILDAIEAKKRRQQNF

With `CCCCC(=O)Nc1ccc(-c2ccc3ncn(CCC)c(=O)c3c2)cn1` the remaining binding was 95% (binding, competition with immobilised ligand; 0.5 µM).
`CO[C@@H]1[C@H](N(C)C(=O)c2ccccc2)C[C@H]2O[C@]1(C)n1c3ccccc3c3c4c(c5c6ccccc6n2c5c31)C(=O)NC4` has an inhibition of 78% (enzyme activity, inhibitor; 1 µM).
`Cc1cc(O)c(-c2ccc([C@@H](C)CN(C)C)cc2)c2c1[nH]c(=O)c1sccc12` has an inhibition of -0.517% (enzyme activity, inhibitor; 0.1 µM).
With `COc1ccc2oc(-c3ccc4nc(N)oc4c3)c/c(=N\c3ccccc3NC(=O)CCN)c2c1` the remaining binding was 111% (binding; 1 µM).
For `COc1ccc2[nH]c3c4[nH]c5ccc(OC)cc5c4c4c(c3c2c1)C(=O)NC4=O`, the remaining binding was 100% (binding, competition with immobilised ligand; 1 µM).
For `C=CC(=O)N1CCC([C@@H]2CCNc3c(C(N)=O)c(-c4ccc(Oc5ccccc5)cc4)nn32)CC1`, the inhibition was 0% (enzyme activity, inhibitor; 1 µM).
The remaining signal of `C1=C/COCc2cc(ccc2OCCN2CCCC2)Nc2nccc(n2)-c2cccc(c2)COC/1` is reported as 100% (cell-free assay; 0.1 µM).
The remaining binding of `CN1CCN(C(=O)c2ccc(NC(=O)Nc3ccc(N(C)c4ccnc(Nc5ccc(CS(C)(=O)=O)cc5)n4)cc3)cc2)CC1` is reported as 96% (binding, competition with immobilised ligand; 1 µM).
`C#Cc1cc(-c2cc(Nc3nc(N[C@@H](C)c4ccc(F)cn4)ncc3Cl)n[nH]2)ccc1C=O` gave an inhibition of 54.5% (enzyme activity, inhibitor; 0.2 µM).
